Experimental findings from ChEMBL document CHEMBL4371033, “Highly Potent and Selective Plasmin Inhibitors Based on the Sunflower Trypsin Inhibitor-1 Scaffold Attenuate Fibrinolysis in Plasma” (J Med Chem, 2019) are described below.

Each structure is given as a SMILES string. Residues, ends and D or L forms follow the SMILES beside them.

What is called inhibition is the drop in the measured response relative to a control, in per cent. As usually defined, the Ki is the dissociation constant of the complex between target and ligand, obtained from inhibition or displacement. A higher Ki goes with a looser hold on the target.

For experiment [1], the species on record is Homo sapiens. Put plainly: Selectivity index, ratio of IC50 for inhibition of activated factor 10 (unknown origin) to IC50 for Inhibition of human plasmin.
Experiment [2] deals with T1, Plasminogen (Homo sapiens, UniProt P00747). Briefly: Inhibition of plasmin in human plasma assessed as reduction in tPA and thrombin-induced fibrinolysis at 400 nM by fibrin light scattering analysis relative to control. It counts as cell-free. In a few lines: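 Pooled citrated human plasma with inhibitor in Tris-HCl pH 7.4, 150 mM NaCl, 30 mM CaCl2, plasma 1:5 final. Clotting and lysis started with tPA (1.5 nM) and thrombin (2.5 nM). Fibrin formation and lysis followed by light scattering at 405 nm over 1 h. Mean of three independent experiments, each with 12 technical replicates.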

Experiment [3] is filed under the species Homo sapiens. Briefly: Selectivity index, ratio of IC50 for inhibition of human thrombin to IC50 for Inhibition of human plasmin.
Experiment [4] is filed under the species Homo sapiens. Put plainly: Selectivity index, ratio of IC50 for inhibition of matriptase (unknown origin) to IC50 for Inhibition of human plasmin.
Experiment [5] has as its target T1, Plasminogen. Briefly: Inhibition of human plasmin assessed as dissociation rate constant using Ac-RM(O2)YR-pNA as substrate after 30 mins. Summed up:
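koff from the Baici and Gyger-Marazzi method: the lag phase before steady-state hydrolysis was compared between protease/inhibitor preincubated and substrate plus inhibitor added together. Human plasmin in 100 mM Tris pH 8.0, 100 mM NaCl, 0.005% Triton X-100, pNA substrate read at 405 nm.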

Another experiment has as its target Coagulation factor XI (Homo sapiens, UniProt P03951). Briefly: Inhibition of activated beta-factor 11 (unknown origin) using Bz-FVRpNA as substrate after 30 mins relative to untreated control.
Experiment [6] is filed under the species Homo sapiens. Briefly: Selectivity index, ratio of IC50 for inhibition of activated beta-factor 12 (unknown origin) to IC50 for Inhibition of human plasmin.
A further experiment concerns the target T2, Serine protease 1 (Bos taurus, UniProt P00760).
T2 sequence (P00760 whole entry): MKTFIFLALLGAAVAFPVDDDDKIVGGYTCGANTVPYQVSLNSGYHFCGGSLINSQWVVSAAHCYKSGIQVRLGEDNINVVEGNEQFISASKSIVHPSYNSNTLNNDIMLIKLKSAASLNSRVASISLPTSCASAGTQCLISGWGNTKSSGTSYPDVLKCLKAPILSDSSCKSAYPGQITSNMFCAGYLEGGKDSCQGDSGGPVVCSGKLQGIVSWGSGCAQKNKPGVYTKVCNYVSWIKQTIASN
Briefly: Inhibition of bovine cationic trypsin using Bz-FVR-pNA as substrate after 30 mins.

T1 sequence (P00747 97-580 limits assumed): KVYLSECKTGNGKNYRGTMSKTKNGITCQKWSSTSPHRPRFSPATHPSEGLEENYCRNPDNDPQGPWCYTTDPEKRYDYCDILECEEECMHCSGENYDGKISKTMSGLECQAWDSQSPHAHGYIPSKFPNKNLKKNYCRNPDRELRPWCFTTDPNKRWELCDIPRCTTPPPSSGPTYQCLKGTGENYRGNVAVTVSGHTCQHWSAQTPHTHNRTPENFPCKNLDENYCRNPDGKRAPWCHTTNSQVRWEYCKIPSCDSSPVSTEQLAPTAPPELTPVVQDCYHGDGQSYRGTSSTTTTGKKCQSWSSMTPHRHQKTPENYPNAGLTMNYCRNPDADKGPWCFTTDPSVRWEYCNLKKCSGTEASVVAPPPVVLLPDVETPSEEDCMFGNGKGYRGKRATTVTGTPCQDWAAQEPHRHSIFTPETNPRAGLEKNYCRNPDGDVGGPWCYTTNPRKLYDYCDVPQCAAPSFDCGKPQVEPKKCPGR
T1 sequence (P00747 581-810 limits assumed): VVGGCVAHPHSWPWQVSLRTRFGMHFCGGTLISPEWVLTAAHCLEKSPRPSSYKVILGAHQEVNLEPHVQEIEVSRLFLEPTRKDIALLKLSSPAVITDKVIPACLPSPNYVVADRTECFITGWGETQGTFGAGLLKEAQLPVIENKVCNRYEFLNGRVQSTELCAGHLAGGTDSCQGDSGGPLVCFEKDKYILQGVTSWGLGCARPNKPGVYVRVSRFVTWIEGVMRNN
Chain of Coagulation factor XI (P03951 19-387 limits assumed): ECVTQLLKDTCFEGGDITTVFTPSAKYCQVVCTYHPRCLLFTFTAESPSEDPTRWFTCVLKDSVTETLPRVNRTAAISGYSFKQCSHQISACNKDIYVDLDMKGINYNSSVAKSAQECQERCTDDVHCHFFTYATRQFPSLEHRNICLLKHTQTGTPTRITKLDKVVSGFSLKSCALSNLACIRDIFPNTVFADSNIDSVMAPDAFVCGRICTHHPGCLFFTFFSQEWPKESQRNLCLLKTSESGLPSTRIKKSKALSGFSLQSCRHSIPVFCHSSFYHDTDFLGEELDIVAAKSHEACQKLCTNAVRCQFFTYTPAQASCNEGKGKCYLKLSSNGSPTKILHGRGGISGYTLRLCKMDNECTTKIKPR
Chain of Coagulation factor XI (P03951 388-625 limits assumed): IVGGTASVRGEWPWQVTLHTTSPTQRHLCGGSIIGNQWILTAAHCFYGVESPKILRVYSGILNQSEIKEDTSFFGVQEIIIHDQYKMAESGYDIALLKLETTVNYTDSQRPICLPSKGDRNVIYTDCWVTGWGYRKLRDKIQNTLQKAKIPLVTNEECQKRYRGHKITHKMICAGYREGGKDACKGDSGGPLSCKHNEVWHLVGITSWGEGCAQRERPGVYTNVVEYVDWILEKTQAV

As to `CC[C@H](C)[C@@H]1NC(=O)[C@@H]2CCCN2C(=O)[C@@H]2CCCN2C(=O)[C@H](CCCCN)NC(=O)[C@H](CO)NC(=O)[C@H](CCCCN)NC(=O)[C@H](Cc2ccc(O)cc2)NC(=O)[C@@H]2CSSC[C@H](NC1=O)C(=O)N[C@@H](Cc1ccccc1)C(=O)N1CCC[C@H]1C(=O)N[C@@H](CC(=O)O)C(=O)NCC(=O)N[C@@H](CCCNC(=N)N)C(=O)N2` (HELM PEPTIDE1{C.F.P.D.G.R.C.Y.K.S.K.P.P.I}$PEPTIDE1,PEPTIDE1,1:R3-7:R3|PEPTIDE1,PEPTIDE1,1:R1-14:R2$$$V2.0), the Ratio IC50 in the experiment filed under Homo sapiens [1], in the experiment filed under Homo sapiens [3], in the experiment listed under Homo sapiens [4] and in the experiment listed under Homo sapiens [6] was > 1e+06 each time. Further, the inhibition on Plasminogen [2] was 100%. In addition, the K on Plasminogen [5] was 9.9 ×10⁻⁴ /s. Further, the values for the Ki on Coagulation factor XI and at Serine protease 1 were > 50000 nM and 160 nM, respectively.
